ChEMBL document CHEMBL1141590, “Development of peptidomimetics with a vinyl sulfone warhead as irreversible falcipain-2 inhibitors” (J Med Chem, 2008)

Assays:
Falcipain 2 = molecular target: T1, Falcipain 2 (Plasmodium falciparum, UniProt Q9N6S8); test: (§1) Inhibition of Plasmodium falciparum recombinant falcipain-2
T1 sequence (Q9N6S8 whole entry): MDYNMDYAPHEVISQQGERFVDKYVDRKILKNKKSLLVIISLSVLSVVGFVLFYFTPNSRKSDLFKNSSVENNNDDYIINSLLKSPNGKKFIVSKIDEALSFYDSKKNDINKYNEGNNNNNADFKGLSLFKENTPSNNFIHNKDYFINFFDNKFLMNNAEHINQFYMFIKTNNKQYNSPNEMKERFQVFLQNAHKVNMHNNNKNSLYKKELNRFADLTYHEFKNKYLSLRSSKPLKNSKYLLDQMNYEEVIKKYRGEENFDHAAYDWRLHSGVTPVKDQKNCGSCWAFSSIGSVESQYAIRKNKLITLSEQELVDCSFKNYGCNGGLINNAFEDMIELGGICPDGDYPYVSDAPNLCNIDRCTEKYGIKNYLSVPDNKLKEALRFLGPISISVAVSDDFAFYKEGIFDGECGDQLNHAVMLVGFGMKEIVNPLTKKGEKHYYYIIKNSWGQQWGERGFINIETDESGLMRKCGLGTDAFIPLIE
Summary of the method: (§2)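 Recombinant FP-2 in 100 mM sodium acetate pH 5.5, 10 mM DTT; Cbz-Phe-Arg-AMC 32 µM, fluorescence (ex 365/em 460 nm) monitored continuously 20 min at room temperature. Seven inhibitor levels within 0–10 µM; kobs from progress-curve fits, hyperbolic fit gave kinac and Kiapp, corrected with Km 21.5 µM; k2nd = kinac/Kinac. Two independent runs, each in duplicate.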

[1] = molecular target: T2, Falcipain 2 (Plasmodium falciparum) (UniProt Q9N6S8); test: as §1; summary of the method: as §2
T2 sequence (whole entry): T1 sequence (Q9N6S8 whole entry)

Plasmodium falciparum = test: Antiplasmodial activity against Plasmodium falciparum 3D7 after 72 hrs in Malstat assay; type: functional, organism-based; conditions: 3D7, 72 h
Summary of the method: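 Synchronized ring-stage P. falciparum 3D7 plated at 1% parasitemia with compounds (in DMSO) at 1 nM–100 µM; 0.5% v/v DMSO alone as negative control. Cultured in vitro 72 h, then viability read by Malstat assay (parasite lactate dehydrogenase activity); dose-dependent effect quantified.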

Cathepsin B = Cathepsin B (Homo sapiens, UniProt P07858); test: Inhibition of human cathepsin B
Summary of the method: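 Cathepsin B continuous progress-curve assay with Cbz-Phe-Arg-AMC at 80 µM; Kiapp corrected to zero substrate using Km 150 µM to give Kinac. Two independent runs, each in duplicate.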

Procathepsin L = Procathepsin L (Homo sapiens, UniProt P07711); test: Inhibition of human cathepsin L
Summary of the method: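 Cathepsin L continuous progress-curve assay with Cbz-Phe-Arg-AMC at 5 µM; Kiapp corrected to zero substrate using Km 6.5 µM to give Kinac. Two independent runs, each in duplicate.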

Row | Compound | Ki (Falcipain 2) [µM] | Kinact [1] [min⁻¹] | IC50 (Plasmodium falciparum) [µM] | Ki (Cathepsin B) [µM] | Kinact (Cathepsin B) [min⁻¹] | Ki (Procathepsin L) [µM] | Kinact (Procathepsin L) [min⁻¹] | IC50 (Falcipain 2) [µM]
1 | CC(C)C[C@H](NC(=O)[C@H]1O[C@@H]1C(=O)O)C(=O)NCCCCN=C(N)N [E-64] | 0.29 | 0.46 | 5.3 |  |  |  |  | 
2 | CCS(=O)(=O)/C=C/CNC(=O)CN1C(=O)[C@@H](COC(=O)Nc2ccc(Cl)cc2C(F)(F)F)N=C(c2ccccc2)c2ccccc21 | 0.11 | 0.027 | 56.6 | 4.3 | 0.039 |  |  | 8
3 | O=C(CN1C(=O)[C@@H](COC(=O)Nc2ccc(Cl)cc2C(F)(F)F)N=C(c2ccccc2)c2ccccc21)N[C@H]1CC(=O)OC1O (some centres not stated) |  |  |  |  |  |  |  | 8
4 | CS(=O)(=O)/C=C/CNC(=O)CN1C(=O)[C@@H](COC(=O)Nc2ccc(Cl)cc2C(F)(F)F)N=C(c2ccccc2)c2ccccc21 | 0.37 | 0.059 | 18.1 | 11 | 0.048 |  |  | 8
5 | O=C(CN1C(=O)[C@@H](COC(=O)Nc2ccc(Cl)cc2C(F)(F)F)N=C(c2ccccc2)c2ccccc21)NC/C=C/S(=O)(=O)c1ccccc1 | 0.14 | 0.033 | 23.1 | 4.6 | 0.047 | 21.9 | 0.16 | 8

Further lines, with some results ahead:

Row | Ki (Falcipain 2) [µM] | Kinact [1] [min⁻¹] | IC50 (Plasmodium falciparum) [µM] | Ki (Cathepsin B) [µM] | Kinact (Cathepsin B) [min⁻¹] | Ki (Procathepsin L) [µM] | Kinact (Procathepsin L) [min⁻¹] | Compound | IC50 (Falcipain 2) [µM]
6 | 0.32 | 0.1 | 9.1 | 4.4 | 0.045 | 13.5 | 0.1 | CCS(=O)(=O)/C=C/[C@H](CCc1ccccc1)NC(=O)CN1C(=O)[C@@H](COC(=O)Nc2ccc(Cl)cc2C(F)(F)F)N=C(c2ccccc2)c2ccccc21 | 
7 | 0.12 | 0.031 | > 100 | 5.9 | 0.059 | 14 | 0.1 | COc1ccc(S(=O)(=O)/C=C/CNC(=O)CN2C(=O)C(COC(=O)Nc3ccc(Cl)cc3C(F)(F)F)N=C(c3ccccc3)c3ccccc32)cc1 (configuration not stated) | 8
8 | 0.053 | 0.034 | 59.6 | 3.3 | 0.045 |  |  | COc1ccc(S(=O)(=O)/C=C/[C@H](CCc2ccccc2)NC(=O)CN2C(=O)[C@@H](COC(=O)Nc3ccc(Cl)cc3C(F)(F)F)N=C(c3ccccc3)c3ccccc32)cc1 | 
9 | 0.39 | 0.16 | 55.4 | 14.5 | 0.064 |  |  | CS(=O)(=O)/C=C/[C@H](CCc1ccccc1)NC(=O)CN1C(=O)[C@@H](COC(=O)Nc2ccc(Cl)cc2C(F)(F)F)N=C(c2ccccc2)c2ccccc21 | 8
10 | 0.6 | 0.11 | 9.2 | 3.1 | 0.039 | 7 | 0.12 | O=C(CN1C(=O)[C@@H](COC(=O)Nc2ccc(Cl)cc2C(F)(F)F)N=C(c2ccccc2)c2ccccc21)N[C@H](/C=C/S(=O)(=O)c1ccccc1)CCc1ccccc1 | 
